Measured values: publication PMC4698184 (Antiviral Research, 2015)

Assays:
[1] = cited from earlier work
HRV51 = test: Cell-based inhibition assay; conditions: Human rhinovirus sp., HRV51, WI-38, read-out: EC50 HRV51
How it was run: (§1)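 WI-38 cells, confluent or semi-confluent, at 37 °C were infected at MOI 0.05 for 1 h. Inoculum was then replaced with medium containing test compound (up to 100 μM) or DMSO (<0.1%). Cells were incubated up to 168 h, until 80–90% CPE. Virus yield was titrated by TCID50 (Reed–Muench), and EC50 was derived by curve fitting.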

[2] = ref Dragovich et al., 1999; cited from earlier work
EV-D68 = test: Cell-based inhibition assay; conditions: Enterovirus D, EVD68, WI-38, read-out: EC50 EV-D68
How it was run: as §1

HRV1B = test: Cell-based inhibition assay; conditions: Human rhinovirus sp., WI-38, read-out: EC50 HRV1B
How it was run: as §1

HRV strains = conditions: read-out: EC50 against HRV strains; ref Patick et al., 2005; cited from earlier work

Row | Structure (SMILES) | oral bioavailability ([1]; ref Dragovich et al., 1999) | EC50 (HRV51) [µM] | aqueous solubility [2] | EC50 (EV-D68) [µM] | EC50 (HRV1B) [µM] | oral availability ([1]; ref Patick et al., 2005) | EC50 (HRV strains) [µM]
1 | CCOC(=O)/C=C/[C@H](C[C@@H]1CCNC1=O)NC(=O)[C@@H](CC(=O)[C@@H](NC(=O)c1cc(C)on1)C(C)C)Cc1ccc(F)cc1 [AG7088] | low oral bioavailability | 0.05 ± 0.03 | poor aqueous solubility | 0.01 ± 0.003 | 0.02 ± 0.01 |  | 
2 | C#CC[C@@H](C(=O)N[C@H](/C=C/C(=O)OCC)C[C@@H]1CCNC1=O)n1cccc(NC(=O)c2cc(C)on2)c1=O [Compound 1 (Patick et al., 2005)] |  |  |  |  |  | orally available | < 0.1
3 | Cc1cc(CCCOc2c(C)cc(-c3noc(C(F)(F)F)n3)cc2C)on1 [Plecornaril, Pleconaril] |  | 0.07 ± 0.02 |  | 0.6 ± 0.14 | 0.27 ± 0.18 |  | 
